Measurements as given in ChEMBL document CHEMBL1154352, “Toll-like receptor 7 selective synthetic oligoribonucleotide agonists: synthesis and structure-activity relationship studies” (J Med Chem, 2009).
Activity calls are given as the source filed them. The calls are words filed in the database; no cut-off is given here.

Key:
[1] = Metabolic stability in human serum assessed as full length product remaining after 10 mins by HPLC; format: ADME, cell-free; conditions: read-out: Stability
Summary of the method: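 About 0.5 A260 units compound in 1% human serum in PBS, 37 °C; aliquot taken at 10 min, analysed by anion-exchange HPLC for percent intact full-length product.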

[2] = target: T1, Toll-like receptor 8 (Homo sapiens) (UniProt Q9NR97); assay: Activation of human TLR8 expressed in HEK293XL assessed as fold induction of NF-kappaB activity at 50 ug/ml after 18 hrs by reporter gene assay relative to control
T1 sequence (whole entry): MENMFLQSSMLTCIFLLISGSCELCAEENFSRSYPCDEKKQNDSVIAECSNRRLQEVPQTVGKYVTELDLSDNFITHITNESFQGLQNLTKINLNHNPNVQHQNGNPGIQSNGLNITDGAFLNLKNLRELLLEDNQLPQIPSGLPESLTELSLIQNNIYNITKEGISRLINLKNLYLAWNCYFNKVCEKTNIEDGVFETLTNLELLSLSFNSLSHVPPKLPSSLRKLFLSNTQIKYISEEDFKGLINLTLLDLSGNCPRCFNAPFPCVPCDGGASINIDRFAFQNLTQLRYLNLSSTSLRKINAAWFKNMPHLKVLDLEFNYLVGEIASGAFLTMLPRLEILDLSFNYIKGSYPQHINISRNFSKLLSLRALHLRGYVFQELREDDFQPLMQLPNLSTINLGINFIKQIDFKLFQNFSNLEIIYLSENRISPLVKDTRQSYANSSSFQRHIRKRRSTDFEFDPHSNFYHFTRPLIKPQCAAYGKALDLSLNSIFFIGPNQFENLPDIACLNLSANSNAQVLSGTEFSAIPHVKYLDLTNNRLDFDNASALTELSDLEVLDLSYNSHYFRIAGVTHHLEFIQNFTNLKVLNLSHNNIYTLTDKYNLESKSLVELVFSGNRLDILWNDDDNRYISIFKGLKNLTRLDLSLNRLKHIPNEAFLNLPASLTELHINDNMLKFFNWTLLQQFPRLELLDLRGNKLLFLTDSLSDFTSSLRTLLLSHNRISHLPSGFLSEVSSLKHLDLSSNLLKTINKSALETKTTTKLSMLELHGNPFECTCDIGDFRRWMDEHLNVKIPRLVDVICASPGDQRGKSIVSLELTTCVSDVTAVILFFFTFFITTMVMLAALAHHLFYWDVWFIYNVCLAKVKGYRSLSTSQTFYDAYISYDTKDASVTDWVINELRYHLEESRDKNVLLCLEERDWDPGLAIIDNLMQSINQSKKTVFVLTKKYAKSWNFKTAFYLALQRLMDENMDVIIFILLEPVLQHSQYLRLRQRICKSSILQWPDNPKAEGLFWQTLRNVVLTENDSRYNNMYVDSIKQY
Summary of the method: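 HEK293 cells stably expressing human TLR7 or TLR8, transiently transfected with SEAP reporter plasmid; medium replaced, SIMRA compounds added, 18 h incubation. Supernatant SEAP measured by QuantiBlue; expressed as fold increase in NF-κB activity over PBS control. Tabulated data at 50 μg/mL, representative of three independent experiments.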

[3] = target: T2, Toll-like receptor 9 (Mus musculus) (UniProt Q9EQU3); assay: Activation of mouse TLR9 expressed in HEK293 assessed as induction of NF-kappaB activity reporter gene assay; format: cell-based
T2 sequence (whole entry): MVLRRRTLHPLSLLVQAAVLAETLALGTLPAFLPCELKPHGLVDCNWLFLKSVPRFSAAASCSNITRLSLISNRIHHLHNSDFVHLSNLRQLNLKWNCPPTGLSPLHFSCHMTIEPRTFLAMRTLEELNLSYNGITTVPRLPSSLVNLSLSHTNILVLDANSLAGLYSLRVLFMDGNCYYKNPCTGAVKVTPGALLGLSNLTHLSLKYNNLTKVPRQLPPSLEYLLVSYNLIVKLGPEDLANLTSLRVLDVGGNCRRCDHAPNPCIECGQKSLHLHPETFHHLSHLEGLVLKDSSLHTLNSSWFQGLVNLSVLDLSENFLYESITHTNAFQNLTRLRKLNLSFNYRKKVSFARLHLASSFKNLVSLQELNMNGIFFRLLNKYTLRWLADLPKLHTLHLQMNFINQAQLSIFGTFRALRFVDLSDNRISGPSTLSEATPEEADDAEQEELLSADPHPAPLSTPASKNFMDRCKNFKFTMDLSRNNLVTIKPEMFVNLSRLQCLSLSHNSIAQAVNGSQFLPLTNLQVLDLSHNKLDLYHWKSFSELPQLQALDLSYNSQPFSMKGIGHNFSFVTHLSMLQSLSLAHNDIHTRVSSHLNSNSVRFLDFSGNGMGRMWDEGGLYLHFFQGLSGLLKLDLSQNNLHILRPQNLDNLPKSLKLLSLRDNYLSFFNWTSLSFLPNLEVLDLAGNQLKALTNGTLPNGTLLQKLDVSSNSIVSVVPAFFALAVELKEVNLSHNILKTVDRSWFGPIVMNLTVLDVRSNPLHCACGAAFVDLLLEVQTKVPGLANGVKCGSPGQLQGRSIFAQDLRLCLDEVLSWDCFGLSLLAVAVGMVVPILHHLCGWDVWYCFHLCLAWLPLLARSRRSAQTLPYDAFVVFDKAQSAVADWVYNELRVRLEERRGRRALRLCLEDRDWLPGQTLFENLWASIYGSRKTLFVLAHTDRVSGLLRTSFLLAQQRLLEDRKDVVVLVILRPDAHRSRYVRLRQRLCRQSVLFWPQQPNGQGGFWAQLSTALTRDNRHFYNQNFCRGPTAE

[4] = target: Toll-like receptor 3 (Homo sapiens) (UniProt O15455); assay: Activation of human TLR3 expressed in HEK293 assessed as induction of NF-kappaB activity reporter gene assay; format: cell-based
Chain of Toll-like receptor 3 (Homo sapiens) (O15455 whole entry): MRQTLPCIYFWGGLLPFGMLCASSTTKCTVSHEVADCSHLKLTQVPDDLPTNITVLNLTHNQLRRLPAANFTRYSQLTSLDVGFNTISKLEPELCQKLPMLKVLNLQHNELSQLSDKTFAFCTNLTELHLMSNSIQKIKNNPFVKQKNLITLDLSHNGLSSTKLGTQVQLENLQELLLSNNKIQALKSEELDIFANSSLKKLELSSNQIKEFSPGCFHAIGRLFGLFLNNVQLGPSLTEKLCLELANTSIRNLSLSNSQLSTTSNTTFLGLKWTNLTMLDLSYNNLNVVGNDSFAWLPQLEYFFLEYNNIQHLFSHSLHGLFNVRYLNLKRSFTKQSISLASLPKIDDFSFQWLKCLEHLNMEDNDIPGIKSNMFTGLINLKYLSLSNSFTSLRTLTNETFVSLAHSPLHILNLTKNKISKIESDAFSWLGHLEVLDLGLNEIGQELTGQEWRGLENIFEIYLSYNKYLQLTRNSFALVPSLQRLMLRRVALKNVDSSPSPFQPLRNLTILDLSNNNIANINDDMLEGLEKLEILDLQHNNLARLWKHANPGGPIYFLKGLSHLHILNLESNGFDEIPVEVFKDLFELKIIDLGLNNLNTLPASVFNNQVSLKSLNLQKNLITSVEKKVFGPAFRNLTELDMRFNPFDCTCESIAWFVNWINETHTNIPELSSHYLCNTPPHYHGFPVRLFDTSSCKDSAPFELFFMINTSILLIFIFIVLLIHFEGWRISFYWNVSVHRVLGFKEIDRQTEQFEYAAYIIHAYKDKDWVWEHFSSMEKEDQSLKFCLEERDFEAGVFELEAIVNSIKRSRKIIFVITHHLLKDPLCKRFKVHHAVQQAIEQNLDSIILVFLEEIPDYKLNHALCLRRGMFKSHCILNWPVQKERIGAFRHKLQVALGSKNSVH

PBMC [5] = assay: Immunomodulatory activity in human PBMC assessed as induction of IL12 at 100 ug/ml after 24 hrs; format: functional, cell-based
Summary of the method: (§1)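 Human PBMCs plated at 5 × 10^6 cells/mL; compounds dissolved in PBS added at various concentrations, 37 °C for 24 h. Supernatant cytokines/chemokines quantified with human Luminex multiplex kit.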

PBMC [6] = assay: Immunomodulatory activity in human PBMC assessed as induction of TNFalpha at 100 ug/ml after 24 hrs; format: functional, cell-based; summary of the method: as §1
PBMC [7] = assay: Immunomodulatory activity in human PBMC assessed as induction of IFN-alpha at 100 ug/ml after 24 hrs
Splenocyte [8] = assay: Immunomodulatory activity in C57BL/6 mouse splenocytes bearing TLR7 receptor assessed as IL6 release at 100 ug/ml after 24 hrs by ELISA; format: functional, cell-based
Summary of the method: (§2)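 C57BL/6 splenocytes in RPMI 1640 with 10% FBS, penicillin/streptomycin, 2 mM L-glutamine, plated at 5 × 10^6 cells/mL; compounds in PBS added, 37 °C for 24 h. Supernatant IL-12 and IL-6 by ELISA; representative of three independent experiments.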

Splenocyte [9] = assay: Immunomodulatory activity in C57BL/6 mouse splenocytes bearing TLR7 receptor assessed as IL12 release at 100 ug/ml after 24 hrs by ELISA; format: functional, cell-based; summary of the method: as §2

remaining at 10 min [1] [%] | fold change (FC) [2] | Activity [3] | Activity [4] | Activity (Splenocyte [8]) | Activity (Splenocyte [9]) | Compound | Activity (PBMC [5]) [pg/mL] | Activity (PBMC [6]) [pg/mL] | IFN-alpha (PBMC [7]) [pg/mL]
92 | 0.7 | inactive | inactive |  |  | Nc1ncnc2c1ncn2[C@@H]1O[C@H](CO)[C@@H](OP(=O)(S)OC[C@H]2O[C@@H](n3cnc4c(N)ncnc43)[C@H](O)[C@@H]2OP(=O)(S)OC[C@H]2O[C@@H](n3cnc4c(N)ncnc43)[C@H](O)[C@@H]2OP(=O)(S)OC[C@H]2O[C@@H](n3cnc4c(N)ncnc43)[C@H](O)[C@@H]2OP(=O)(S)OC[C@H]2O[C@@H](n3cnc4c(N)ncnc43)[C@H](O)[C@@H]2OP(=O)(S)OC[C@H]2O[C@@H](n3cnc4c(N)ncnc43)[C@H](O)[C@@H]2OP(=O)(S)OC[C@H]2O[C@@H](n3cnc4c(N)ncnc43)[C@H](O)[C@@H]2OP(=O)(S)OC[C@H]2O[C@@H](n3cnc4c(N)ncnc43)[C@H](O)[C@@H]2OP(=O)(S)OC[C@H]2O[C@@H](n3cnc4c(N)ncnc43)[C@H](O)[C@@H]2OP(=O)(S)OC[C@H]2O[C@@H](n3cnc4c(N)ncnc43)[C@H](O)[C@@H]2OP(=O)(S)OC[C@H]2O[C@@H](n3cnc4c(N)ncnc43)[C@H](O)[C@@H]2OP(=O)(S)OCC(O)COP(=O)(S)O[C@H]2[C@@H](O)[C@H](n3cnc4c(N)ncnc43)O[C@@H]2COP(=O)(S)O[C@H]2[C@@H](O)[C@H](n3cnc4c(N)ncnc43)O[C@@H]2COP(=O)(S)O[C@H]2[C@@H](O)[C@H](n3cnc4c(N)ncnc43)O[C@@H]2COP(=O)(S)O[C@H]2[C@@H](O)[C@H](n3cnc4c(N)ncnc43)O[C@@H]2COP(=O)(S)O[C@H]2[C@@H](O)[C@H](n3cnc4c(N)ncnc43)O[C@@H]2COP(=O)(S)O[C@H]2[C@@H](O)[C@H](n3cnc4c(N)ncnc43)O[C@@H]2COP(=O)(S)O[C@H]2[C@@H](O)[C@H](n3cnc4c(N)ncnc43)O[C@@H]2COP(=O)(S)O[C@H]2[C@@H](O)[C@H](n3cnc4c(N)ncnc43)O[C@@H]2COP(=O)(S)O[C@H]2[C@@H](O)[C@H](n3cnc4c(N)ncnc43)O[C@@H]2COP(=O)(S)O[C@H]2[C@@H](O)[C@H](n3cnc4c(N)ncnc43)O[C@@H]2COP(=O)(S)O[C@H]2[C@@H](O)[C@H](n3cnc4c(N)ncnc43)O[C@@H]2CO)[C@H]1O (stereo partly drawn) | 183 | 1.6 | 0
87 | 1.4 | inactive | inactive | Active | Active | Nc1ccn([C@@H]2O[C@H](COP(=O)(S)O[C@H]3[C@@H](O)[C@H](n4cnc5c(N)ncnc54)O[C@@H]3CO)[C@@H](OP(=O)(S)OC[C@H]3O[C@@H](n4ccc(=O)[nH]c4=O)[C@H](O)[C@@H]3OP(=O)(S)OC[C@H]3O[C@@H](n4ccc(=O)[nH]c4=O)[C@H](O)[C@@H]3OP(=O)(S)OC[C@H]3O[C@@H](n4ccc5c(=O)[nH]c(N)nc54)[C@H](O)[C@@H]3OP(=O)(S)OC[C@H]3O[C@@H](n4cnc5c(N)ncnc54)[C@H](O)[C@@H]3OP(=O)(S)OC[C@H]3O[C@@H](n4ccc(N)nc4=O)[C@H](O)[C@@H]3OP(=O)(S)OC[C@H]3O[C@@H](n4ccc(=O)[nH]c4=O)[C@H](O)[C@@H]3OP(=O)(S)OC[C@H]3O[C@@H](n4ccc(=O)[nH]c4=O)[C@H](O)[C@@H]3OP(=O)(S)OC[C@H]3O[C@@H](n4ccc5c(=O)[nH]c(N)nc54)[C@H](O)[C@@H]3OP(=O)(S)OC[C@H]3O[C@@H](n4cnc5c(N)ncnc54)[C@H](O)[C@@H]3OP(=O)(S)OCC(O)COP(=O)(S)O[C@H]3[C@@H](O)[C@H](n4cnc5c(N)ncnc54)O[C@@H]3COP(=O)(S)O[C@H]3[C@@H](O)[C@H](n4ccc5c(=O)[nH]c(N)nc54)O[C@@H]3COP(=O)(S)O[C@H]3[C@@H](O)[C@H](n4ccc(=O)[nH]c4=O)O[C@@H]3COP(=O)(S)O[C@H]3[C@@H](O)[C@H](n4ccc(=O)[nH]c4=O)O[C@@H]3COP(=O)(S)O[C@H]3[C@@H](O)[C@H](n4ccc(N)nc4=O)O[C@@H]3COP(=O)(S)O[C@H]3[C@@H](O)[C@H](n4cnc5c(N)ncnc54)O[C@@H]3COP(=O)(S)O[C@H]3[C@@H](O)[C@H](n4ccc5c(=O)[nH]c(N)nc54)O[C@@H]3COP(=O)(S)O[C@H]3[C@@H](O)[C@H](n4ccc(=O)[nH]c4=O)O[C@@H]3COP(=O)(S)O[C@H]3[C@@H](O)[C@H](n4ccc(=O)[nH]c4=O)O[C@@H]3COP(=O)(S)O[C@H]3[C@@H](O)[C@H](n4ccc(N)nc4=O)O[C@@H]3COP(=O)(S)O[C@H]3[C@@H](O)[C@H](n4cnc5c(N)ncnc54)O[C@@H]3CO)[C@H]2O)c(=O)n1 (stereo partly drawn) |  |  | 
